Bioassay records (PubChem)
NF-kB neuron act = raises NF-kB expression in human neuronal cells; AID 1239; fold change at 12.5 µM; NF-kB reporter expression; stronger effect = higher value; hit rate 1.6% among 190,000; in the data active = fold change above about 3.3
APP 5'UTR act = APP 5'UTR luciferase reporter activation. SH-SY5Y APP 5'UTR luciferase reporter, luminescence; zero percent = DMSO vehicle wells. activation, % at 2 µM. hit rate 1% among 190,000;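 active = activation above a set limit, based on mean plus 3 SD of controls, cut at about 140% in these data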
FLuc stim CS = firefly luciferase counter-screen for stimulation assays; P08659; ATPlite luciferase biochemical, luminescence, 10 min; 0 = ATP-free wells, 1 = DMSO control; activation factor at 10 µM; 200,000 tested, under 10 active; AID 1027;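 active = luciferase activation factor, scaled between plate controls, of at least 2 with compound at 10 µM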
Target sequence (P08659 whole entry, looked up): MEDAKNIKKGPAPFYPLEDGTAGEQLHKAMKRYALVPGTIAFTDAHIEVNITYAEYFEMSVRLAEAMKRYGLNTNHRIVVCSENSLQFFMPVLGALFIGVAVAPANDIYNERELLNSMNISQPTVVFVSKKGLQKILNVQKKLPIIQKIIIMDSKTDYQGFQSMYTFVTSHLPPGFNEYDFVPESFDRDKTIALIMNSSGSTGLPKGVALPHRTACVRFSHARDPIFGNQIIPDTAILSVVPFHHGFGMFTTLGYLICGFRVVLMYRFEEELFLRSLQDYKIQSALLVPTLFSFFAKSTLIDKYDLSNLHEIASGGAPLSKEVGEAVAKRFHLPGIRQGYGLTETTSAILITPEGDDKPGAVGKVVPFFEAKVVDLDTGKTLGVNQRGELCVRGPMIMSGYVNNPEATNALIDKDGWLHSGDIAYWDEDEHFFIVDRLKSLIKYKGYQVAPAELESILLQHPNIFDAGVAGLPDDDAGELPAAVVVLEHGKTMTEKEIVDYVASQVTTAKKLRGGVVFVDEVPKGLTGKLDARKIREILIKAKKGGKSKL
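Assay system: Luciferase/luciferin reagent mix; Medium: PBS as buffer for the ATP substrate; Dosing: test compounds dosed from 2 mM stocks in 100% DMSO; Times: 10 min, room temperature; Signal: luminescence from luciferase reaction; Read-out: luciferase activation; Controls: No-ATP low control, compound-free enzyme-plus-ATP high control.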
FLuc inh counter = inhibits firefly luciferase, flagging false hits in luciferase inhibition screens | P08659 | ATPLite firefly luciferase biochemical luminescence, 10 min | inhibition, % at 10 µM | hit rate 1.5% among 200,000 | AID 1006;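 active = inhibition above about 50% when tested at 10 µM, limit read from the data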
STAT1 act = activators of IFN-gamma induced STAT1 signaling; AID 932; NIH 3T3 STAT1-luciferase reporter, luminescence; 100% = IFN-gamma alone, no compound; activation (% of control), % at 5.5 µM; hit rate 2.6% among 200,000;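 active = activation above the screen-wide mean activation plus 3 SD, cut at about 130% in these data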;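 note: raw ratio to IFN-gamma control signal so 100% means no change and 0% no light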
* = called active by the depositor; . = no result given. Hits are enriched below; roughly 4.1% of the tested compounds scored in any of these assays.

SMILES | NF-kB neuron act | APP 5'UTR act | FLuc stim CS | FLuc inh counter | STAT1 act
CCN(CC)C(=O)CSc1nnc(-c2ccccn2)n1-c1ccc(C)c(C)c1 | 1 | 17 | 1.1 | -6 | 103
Cc1ccc(NC(=O)Nc2cccs2)cc1 | 2.2 | 95 | 0.4 | 64* | 115
CCCC(=O)OCC(=O)c1[nH]c(C)c(C(C)=O)c1C | 1.4 | 6 | 1 | 1 | 106
Cc1cc(OCc2cn3cccnc3n2)ccc1Cl | 2.1 | 37 | 0.8 | 16 | 131*
Cc1cc(/C=N/NC(=O)c2cccc(F)c2)c(C)n1-c1ccccc1 | 0.74 | 79 | 0.2 | 79* | 109
Cc1ccc(-c2nn3cnnc3c3ccccc23)cc1 | 0.91 | -7 | 1.1 | -8 | 98
Fc1cccc(/C=N/N=C/c2cccc(F)c2)c1 | 1.1 | 38 | 1 | 5 | 147*
COc1ccc(C2CC(c3ccc4ccccc4c3)=NN2C(=O)CN2CCC(C(N)=O)CC2)cc1 (stereo not drawn) | 1 | 41 | 1 | -3 | 121
c1ccc2ncc(-n3cnnn3)cc2c1 | 0.75 | -14 | 1 | -3 | 106
O=C(C1COc2ccccc2O1)N1CCc2ccccc21 (stereo not drawn) | 1.9 | 50 | 1 | 0 | 131*
CCOC(=O)CSc1nc(N)c(C#N)c(CC(C)C)c1C#N | 1.1 | -12 | 1 | -3 | 98
CCCn1c(C)cc(C(=O)COC(=O)c2nccnc2N)c1C | 2.1 | 134 | 0.2 | 78* | 70
Cc1cc2nc(N3C(=O)CNC3=S)sc2cc1C | 3.2 | 91 | 0.2 | 82* | 104
CCc1ccc(N2CC(C(=O)Nc3cc(C)on3)CC2=O)cc1 (stereo not drawn) | 1 | 5 | 1.1 | -6 | 105
Fc1ccccc1/C=C/c1ccc2ccccc2n1 | 6.7* | 196* | 0.1 | 87* | 96
c1ccc(-c2nnc(SCCC3OCCCO3)o2)cc1 | 3.4* | 65 | 0.7 | 35 | 116
Cc1ccc(C(=O)/C=C/c2cn(CN3CCN(C)CC3)c3ccccc23)cc1 | 7.3* | 76 | 0.8 | 20 | 122
Cc1ccc(-c2ccc(CO)o2)cc1N | 1.1 | 43 | 1 | 4 | 101
CCCNC(=O)c1noc2c1CCc1cc(OC)ccc1-2 | 6.1* | 160* | 0.2 | 78* | 110
COCCNC(=O)CN(C(=O)Cn1nnc2ccccc21)c1cccc(C)c1C | 1.3 | -11 | 1 | -4 | 101
Cc1c(=O)n(OCc2ccccc2F)c2ccccc2[n+]1[O-] | 5.2* | -18 | 1 | -3 | 97
O=[N+]([O-])c1ccccc1N/N=C\c1ccccc1Cl | 3.7* | . | 1 | -4 | 127
COc1ccc2cc(-c3cc(C(=O)O)c4ccccc4n3)ccc2c1 | 6.3* | 84 | 0 | 98* | 36
Cc1cnc(C(=O)Nc2nnc(C(C)C)s2)cn1 | 1.8 | 36 | 1 | -1 | 131*
O=C(N/N=C1\CCCCc2ccccc21)c1ccccn1 | 1.9 | 51 | 0.8 | 19 | 117
SMILES | NF-kB neuron act | APP 5'UTR act | FLuc stim CS | FLuc inh counter | STAT1 act
Cc1ccc(S(=O)(=O)N2CCOCC2)cc1NC(=O)COC(=O)Cc1ccsc1 | 0.94 | -2 | 1.1 | -8 | 90
CCNc1nc(C)c2cc(Br)c(=O)n(CC)c2n1 | 1.6 | -17 | 1 | -3 | 139*
Cc1ccc(-n2nnc(-c3cnc4ccccc4c3)n2)cc1 | 4.5* | 194* | 0.5 | 54* | 106
C/C(=N\NC(=S)Nc1ccccc1C)c1ccc(O)cc1 | 0.72 | 27 | 0.8 | 16 | 96
Cc1ccccc1OCc1nc2c3cnn(C)c3ncn2n1 | 2.5 | -15 | 1 | 4 | 141*
CCN(CC)S(=O)(=O)c1ccc(/C=C/C(=O)OCC(=O)N(C(C)C)C(C)C)cc1 | 0.87 | 0 | 1 | 1 | 98
COc1cc(O)sc1C=Nc1ccc(Cl)cc1Cl | 1.3 | 20 | 1 | -2 | 110
Cc1ccccc1C(=O)Nc1ccc2c(c1)OCO2 | 4.8* | 177* | 0.3 | 74* | 107
COC(=O)Nc1nnc(-c2ccccc2Cl)s1 | 2.4 | 53 | 0.4 | 55* | 127
CCOc1ccccc1NC(=O)C1CCN(S(=O)(=O)c2cccc3cccnc23)CC1 | 0.4 | -4 | 1.1 | -11 | .
COc1ccc(/C=C/C(=O)c2ccc3c(c2)OCO3)c(OC)c1 | 3.2 | 152* | 0.2 | 78* | 129*
c1ccc2c(-c3csc(-c4ccncc4)n3)c[nH]c2c1 | 2.2 | 31 | 0.8 | 20 | 147*
CCOC(=O)C1=C(O)/C(=C\c2ccc(CNC(=O)C(=O)Nc3ccc(C)c(C)c3)o2)N=C1C | 1.2 | -4 | 1 | -5 | 97
Cc1ccn2cc(C(=O)Nc3ccc4c(c3)OCCO4)nc2c1 | 3 | 143* | 0.3 | 73* | 150*
CCN(CC)C(=S)SCC(=O)c1ccc(F)cc1 | 2.1 | 77 | 1 | 2 | 133*
O=C(Nc1nc(-c2ccccn2)cs1)c1ccc2c(c1)OCCO2 | 2.7 | 110 | 0.2 | 79* | 131*
O=C(c1ccco1)N1CCN(C(=O)c2ccc(COc3ccc4c(c3)CCC4)o2)CC1 | 0.45 | -4 | 1 | 4 | 132*
Cc1cc(CCCCCCCCc2cc(C)cc(=O)o2)oc(=O)c1 | 0.74 | -20 | 1 | -2 | 108
CCSc1nc2ccc(C)cc2cc1C#N | 1.4 | 23 | 1.1 | -5 | 105
Cc1cc(N)n(-c2nc3ccccc3s2)n1 | 4.5* | 113 | 0.2 | 75* | 122
Cc1cc(-c2ccc(Cl)cc2)n2nc(N)nc2n1 | 1.2 | 8 | 0.9 | 6 | 94
Cn1c(N)c(C(=O)COC(=O)CC2CC3CCC2C3)c(=O)n(C)c1=O (stereo not drawn) | 0.81 | 12 | 1 | -3 | 95
O=C(Nc1cccnc1)c1ccc(NC(=O)c2ccco2)cc1 | 0.78 | 17 | 1 | 2 | 106
C=C(C)CSc1nc2ncccc2[nH]1 | 1.2 | -5 | 1 | -1 | 105
Cc1cccc2nc(CSc3ccccc3C(=O)O)cn12 | 1.1 | 4 | 1 | 4 | 99
SMILES | NF-kB neuron act | APP 5'UTR act | FLuc stim CS | FLuc inh counter | STAT1 act
COc1ccc(-c2nc(C3CCCCC3)no2)cc1OC | 2 | 71 | 1 | -2 | 134*
CCOC(=O)c1c(C)[nH]c(C(=O)Nc2ccc3c(c2)OCO3)c1C | 7.8* | 164* | 0.8 | 25 | 141*
CC(C)(C)OC(=O)N/N=C/c1c[nH]c2ccccc12 | 1.2 | 14 | 0.5 | 54* | 118
O=C(COC(=O)c1ccc[nH]c1=O)c1ccc(Cl)s1 | 1 | 8 | 0.8 | 20 | 104
COc1ccc(-n2nc(C(=O)NCC(=O)NCC3COc4ccccc4O3)c3ccccc3c2=O)c(OC)c1 (stereo not drawn) | 1.8 | -7 | 1.1 | -8 | 96
COC(=O)c1cc(COc2ccc3c4c(c(=O)oc3c2)CCC4)c(C)o1 | 0.89 | -3 | 1.1 | -7 | 109
